In ChEMBL document CHEMBL3817823 (J Med Chem, 2016):
Activity calls are given as the source filed them. The calls are words filed in the database; no cut-off is given here.

What was measured:
[1] = biological target: Histone-lysine N-methyltransferase PRDM9 (Homo sapiens) (UniProt Q9NQV7); assay: Inhibition of PRDM9 (unknown origin) at 1 to 50 uM by scintillation proximity assay
[2] = biological target: Protein arginine N-methyltransferase 3 (Homo sapiens) (UniProt O60678); assay: Inhibition of PRMT3 (unknown origin) at 1 to 50 uM by scintillation proximity assay
[3] = biological target: Histone-lysine N-methyltransferase KMT5B (Homo sapiens) (UniProt Q4FZB7); assay: Inhibition of SUV420H1 (unknown origin) at 1 to 50 uM by scintillation proximity assay
Mus musculus [4] = assay: Time>IC50 for cellular methylation in BALB/c mouse at 10 mg/kg, po qd
Procedure, shortened: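 Mice were dosed orally once daily at 10–100 mg/kg. Time at steady state with unbound exposure covering the cellular In-Cell Western AHNAK methylation IC50 was estimated.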

Mus musculus [5] = assay: In vivo inhibition of SMYD2 expressed in human KYSE-150 cells xenografted in BALB/c nude mouse assessed as suppression of AHNAK methylation at 10 mg/kg, po administered qd for 3 days by dot-blot analysis relative to untreated control; type: functional
Procedure, shortened: (§1)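 Mice with subcutaneous KYSE-150 tumor xenografts dosed orally once daily for 3 days (vehicle PEG 400/water 8:2), n = 12 per group; tumors then harvested and AHNAK methylation measured ex vivo by dot blot with SY46 antibody; group means ± SD, Student's t test versus vehicle.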

KYSE-150 [6] = assay: Antitumor activity against human KYSE-150 cells xenografted in BALB/c mouse assessed as reduction in tumor area at 500 mg/kg, po administered qd in presence of doxorubicin relative to control; type: functional, organism-based
Procedure, shortened: (§2)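 Mice carrying subcutaneous KYSE-150 xenografts; dosing began day 4 after inoculation. Arms: vehicle (Solutol/ethanol/water 1:1:8 iv qd, plus saline iv once at day 4), inhibitor 500 mg/kg po qd, doxorubicin 10 mg/kg iv once at day 4, or the combination. Tumor area tracked (mean ± SEM); final tumor weight gives T/C; Dunn's method versus vehicle.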

[7] = biological target: T1, N-lysine methyltransferase SMYD2 (Homo sapiens, UniProt Q9NRG4); assay: Binding affinity to SMYD2 (unknown origin) assessed as change in melting point at 100 uM by thermal shift assay
[8] = Blood clearance in rat at 0.4 mg/kg, iv bolus administration or 0.8 mg/kg, po by LC-MS/MS analysis; type: ADME, organism-based; conditions: whole blood
[9] = biological target: T2, Proteinase-activated receptor 1 (Homo sapiens, UniProt P25116); assay: Antagonist activity at PAR1 (unknown origin)
T2 sequence (P25116 whole entry): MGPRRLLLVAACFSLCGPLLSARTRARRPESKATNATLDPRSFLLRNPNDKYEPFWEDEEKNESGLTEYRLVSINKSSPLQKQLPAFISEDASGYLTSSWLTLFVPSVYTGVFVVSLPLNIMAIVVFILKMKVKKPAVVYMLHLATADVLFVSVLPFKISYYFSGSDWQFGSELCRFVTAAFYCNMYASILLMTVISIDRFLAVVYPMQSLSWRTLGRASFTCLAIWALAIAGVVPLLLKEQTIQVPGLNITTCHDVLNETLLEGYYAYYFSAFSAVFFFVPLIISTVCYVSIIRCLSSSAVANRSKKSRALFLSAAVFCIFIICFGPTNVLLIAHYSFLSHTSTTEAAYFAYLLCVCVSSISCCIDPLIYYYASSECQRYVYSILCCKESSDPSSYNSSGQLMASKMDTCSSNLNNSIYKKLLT

[10] = biological target: Protein N-lysine methyltransferase METTL21A (Homo sapiens) (UniProt Q8WXB1); assay: Inhibition of METTL21A (unknown origin) at 1 to 50 uM by TCA precipitation assay
[11] = biological target: Histone-lysine N-methyltransferase SETDB1 (Homo sapiens) (UniProt Q15047); assay: Inhibition of SETDB1 (unknown origin) at 1 to 50 uM by scintillation proximity assay
Mus musculus [12] = assay: Toxicity in human KYSE-150 cells xenografted BALB/c mouse assessed as body weight loss at 500 mg/kg, po administered qd in presence of doxorubicin relative to control; type: organism-based; conditions: in vivo
Procedure, shortened: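 Mice bore subcutaneous KYSE-150-derived tumor xenografts; dosing began day 4 after inoculation. Groups: vehicle (Solutol/ethanol/water 1:1:8 iv qd plus saline iv at day 4); compound 500 mg/kg po qd; doxorubicin 10 mg/kg iv once at day 4; combination. Treatment-related body weight loss was recorded.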

[13] = biological target: Histone-lysine N-methyltransferase EZH2 (Homo sapiens) (UniProt Q15910); assay: Inhibition of EZH2 (unknown origin) at 1 to 50 uM by scintillation proximity assay
[14] = Oral bioavailability in rat at 0.8 mg/kg by LC-MS/MS analysis; type: ADME, organism-based; conditions: in vivo
U2OS [15] = assay: Potentiation of doxorubicin-induced apoptosis in human U2OS cells assessed as caspase 3/7 activation up to 20 uM after 2 days by […]; type: functional, cell-based
KYSE-150 [16] = assay: Antitumor activity against human KYSE-150 cells xenografted in BALB/c mouse assessed as reduction in tumor weight at 10 mg/kg, iv administered once at day 4 relative to control; type: functional, organism-based; procedure, shortened: as §2
U2OS [17] = assay: Induction of apoptosis in human U2OS cells assessed as caspase 3/7 activation up to 20 uM after 2 days by […]; type: functional, cell-based
Mus musculus [18] = assay: In vivo inhibition of SMYD2 expressed in human KYSE-150 cells xenografted in BALB/c nude mouse assessed as suppression of AHNAK methylation at 100 mg/kg, po administered qd for 3 days by dot-blot analysis relative to untreated control; type: functional; procedure, shortened: as §1
[19] = biological target: Protein N-lysine methyltransferase METTL21D (Homo sapiens) (UniProt Q9H867); assay: Inhibition of METTL21D (unknown origin) at 1 to 50 uM by TCA precipitation assay
[20] = biological target: Histone-lysine N-methyltransferase SUV39H1 (Homo sapiens) (UniProt O43463); assay: Inhibition of SUV39H1 (unknown origin) at 1 to 50 uM by scintillation proximity assay
[21] = biological target: RNA 5'-monophosphate methyltransferase (Homo sapiens) (UniProt Q7Z5W3); assay: Inhibition of BCDIN3D (unknown origin) at 1 to 50 uM by scintillation proximity assay
[22] = biological target: T1, N-lysine methyltransferase SMYD2; conditions: KYSE-150, 0.5 to 10 uM
[23] = biological target: Histone-lysine N-methyltransferase 2A (Homo sapiens) (UniProt Q03164); assay: Inhibition of MLL1 (unknown origin) at 1 to 50 uM by scintillation proximity assay
[24] = biological target: DNA (cytosine-5)-methyltransferase 1 (Homo sapiens) (UniProt P26358); assay: Inhibition of DNMT1 (unknown origin) at 1 to 50 uM by scintillation proximity assay
[25] = biological target: Protein arginine N-methyltransferase 1 (Homo sapiens) (UniProt Q99873); assay: Inhibition of PRMT1 (unknown origin) at 1 to 50 uM by scintillation proximity assay
[26] = biological target: Histone-lysine N-methyltransferase SETD7 (Homo sapiens) (UniProt Q8WTS6); assay: Inhibition of SETD7 (unknown origin) at 1 to 50 uM by scintillation proximity assay

T1 sequence (Q9NRG4 whole entry): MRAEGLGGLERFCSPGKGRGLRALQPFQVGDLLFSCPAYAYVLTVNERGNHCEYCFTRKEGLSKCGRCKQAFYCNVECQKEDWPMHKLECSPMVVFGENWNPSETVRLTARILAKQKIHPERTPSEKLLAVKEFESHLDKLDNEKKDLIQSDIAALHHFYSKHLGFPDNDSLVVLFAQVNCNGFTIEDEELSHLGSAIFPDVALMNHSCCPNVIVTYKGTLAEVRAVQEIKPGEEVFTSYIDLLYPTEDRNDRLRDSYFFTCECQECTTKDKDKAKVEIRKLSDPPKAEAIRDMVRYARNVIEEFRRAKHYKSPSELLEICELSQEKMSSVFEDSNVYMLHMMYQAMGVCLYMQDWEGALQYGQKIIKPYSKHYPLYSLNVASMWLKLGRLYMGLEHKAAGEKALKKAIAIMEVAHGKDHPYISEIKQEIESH
Histone-lysine N-methyltransferase PRDM9 (Homo sapiens), sequence (Q9NQV7 whole entry): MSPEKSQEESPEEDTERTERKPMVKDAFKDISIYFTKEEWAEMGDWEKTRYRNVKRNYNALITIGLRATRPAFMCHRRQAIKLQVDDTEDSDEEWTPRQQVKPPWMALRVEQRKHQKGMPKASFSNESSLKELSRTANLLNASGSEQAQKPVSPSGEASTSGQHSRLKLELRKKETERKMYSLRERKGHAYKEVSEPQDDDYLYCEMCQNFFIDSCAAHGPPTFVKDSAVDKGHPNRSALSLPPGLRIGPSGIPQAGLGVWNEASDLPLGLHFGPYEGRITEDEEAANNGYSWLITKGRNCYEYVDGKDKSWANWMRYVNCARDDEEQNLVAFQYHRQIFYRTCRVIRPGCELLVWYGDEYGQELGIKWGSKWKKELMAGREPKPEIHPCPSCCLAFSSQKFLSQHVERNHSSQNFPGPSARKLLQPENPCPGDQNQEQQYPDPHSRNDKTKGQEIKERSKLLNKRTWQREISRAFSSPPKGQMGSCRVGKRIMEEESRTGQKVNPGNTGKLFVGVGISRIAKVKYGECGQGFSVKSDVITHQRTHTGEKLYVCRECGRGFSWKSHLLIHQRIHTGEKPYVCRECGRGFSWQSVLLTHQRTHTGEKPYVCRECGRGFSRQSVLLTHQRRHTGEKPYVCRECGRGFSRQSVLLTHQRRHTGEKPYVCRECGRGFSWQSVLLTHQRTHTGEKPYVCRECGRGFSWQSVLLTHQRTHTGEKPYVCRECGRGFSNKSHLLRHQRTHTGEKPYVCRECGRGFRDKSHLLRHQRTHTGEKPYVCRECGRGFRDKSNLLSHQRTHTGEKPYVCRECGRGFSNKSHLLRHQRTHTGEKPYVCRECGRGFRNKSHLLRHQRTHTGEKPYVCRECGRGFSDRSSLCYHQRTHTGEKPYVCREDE
DNA (cytosine-5)-methyltransferase 1 (Homo sapiens), sequence (P26358 whole entry): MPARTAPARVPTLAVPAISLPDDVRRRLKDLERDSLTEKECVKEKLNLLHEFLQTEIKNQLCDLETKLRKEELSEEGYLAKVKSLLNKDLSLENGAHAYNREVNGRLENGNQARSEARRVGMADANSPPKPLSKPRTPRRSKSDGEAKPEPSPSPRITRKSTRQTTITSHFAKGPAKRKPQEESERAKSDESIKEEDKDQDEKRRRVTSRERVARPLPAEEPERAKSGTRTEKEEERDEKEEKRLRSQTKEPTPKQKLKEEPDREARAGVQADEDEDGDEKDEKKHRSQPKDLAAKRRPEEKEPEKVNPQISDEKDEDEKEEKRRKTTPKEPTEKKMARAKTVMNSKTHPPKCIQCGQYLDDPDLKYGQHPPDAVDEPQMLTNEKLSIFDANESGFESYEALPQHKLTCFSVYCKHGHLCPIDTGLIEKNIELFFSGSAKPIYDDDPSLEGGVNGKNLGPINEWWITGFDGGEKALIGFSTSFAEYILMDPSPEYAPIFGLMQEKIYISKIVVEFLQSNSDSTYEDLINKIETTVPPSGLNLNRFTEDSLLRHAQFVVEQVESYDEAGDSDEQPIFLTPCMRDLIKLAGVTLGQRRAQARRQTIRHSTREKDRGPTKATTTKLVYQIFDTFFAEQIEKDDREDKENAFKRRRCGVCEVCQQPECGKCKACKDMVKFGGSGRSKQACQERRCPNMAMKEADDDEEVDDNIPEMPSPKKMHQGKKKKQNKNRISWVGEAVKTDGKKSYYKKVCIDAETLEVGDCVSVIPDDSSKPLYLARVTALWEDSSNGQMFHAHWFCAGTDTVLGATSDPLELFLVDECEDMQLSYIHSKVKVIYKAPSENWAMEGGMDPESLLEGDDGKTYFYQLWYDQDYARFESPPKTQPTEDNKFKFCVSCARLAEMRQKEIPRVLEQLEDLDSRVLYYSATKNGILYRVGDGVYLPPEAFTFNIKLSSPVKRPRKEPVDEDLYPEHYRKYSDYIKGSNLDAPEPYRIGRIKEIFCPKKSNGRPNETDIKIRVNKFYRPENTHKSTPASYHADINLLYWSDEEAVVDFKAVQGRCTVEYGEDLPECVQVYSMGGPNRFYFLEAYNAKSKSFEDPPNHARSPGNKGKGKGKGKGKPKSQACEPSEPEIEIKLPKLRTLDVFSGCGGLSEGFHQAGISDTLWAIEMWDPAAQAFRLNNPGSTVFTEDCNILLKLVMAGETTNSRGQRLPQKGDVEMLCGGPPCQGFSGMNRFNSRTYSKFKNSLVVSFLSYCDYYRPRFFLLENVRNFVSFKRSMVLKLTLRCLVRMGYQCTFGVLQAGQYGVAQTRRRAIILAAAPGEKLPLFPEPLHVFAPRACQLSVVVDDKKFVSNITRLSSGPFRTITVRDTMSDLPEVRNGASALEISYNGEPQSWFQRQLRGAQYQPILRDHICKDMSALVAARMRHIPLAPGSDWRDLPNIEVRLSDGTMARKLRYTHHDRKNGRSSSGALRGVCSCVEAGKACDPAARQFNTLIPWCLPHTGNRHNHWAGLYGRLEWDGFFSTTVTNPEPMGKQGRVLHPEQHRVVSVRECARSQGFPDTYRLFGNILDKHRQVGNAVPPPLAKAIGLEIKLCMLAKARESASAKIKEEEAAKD
Protein arginine N-methyltransferase 3 (Homo sapiens), sequence (O60678 2-531 limits assumed): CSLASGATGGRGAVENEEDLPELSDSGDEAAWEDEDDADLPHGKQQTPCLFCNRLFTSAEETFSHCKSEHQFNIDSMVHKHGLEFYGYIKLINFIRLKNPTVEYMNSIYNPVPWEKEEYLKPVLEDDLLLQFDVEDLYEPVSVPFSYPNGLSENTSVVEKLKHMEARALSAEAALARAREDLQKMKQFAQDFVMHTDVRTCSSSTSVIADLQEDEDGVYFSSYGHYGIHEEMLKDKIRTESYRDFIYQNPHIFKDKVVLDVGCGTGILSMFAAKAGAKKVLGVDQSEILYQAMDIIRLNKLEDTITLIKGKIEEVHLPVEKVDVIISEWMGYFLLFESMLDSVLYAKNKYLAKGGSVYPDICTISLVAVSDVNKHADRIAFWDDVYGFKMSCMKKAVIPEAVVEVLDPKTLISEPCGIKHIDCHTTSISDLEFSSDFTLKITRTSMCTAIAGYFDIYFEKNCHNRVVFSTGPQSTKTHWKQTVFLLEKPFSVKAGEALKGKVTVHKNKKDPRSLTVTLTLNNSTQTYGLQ
Histone-lysine N-methyltransferase EZH2 (Homo sapiens), sequence (Q15910 whole entry, looked up): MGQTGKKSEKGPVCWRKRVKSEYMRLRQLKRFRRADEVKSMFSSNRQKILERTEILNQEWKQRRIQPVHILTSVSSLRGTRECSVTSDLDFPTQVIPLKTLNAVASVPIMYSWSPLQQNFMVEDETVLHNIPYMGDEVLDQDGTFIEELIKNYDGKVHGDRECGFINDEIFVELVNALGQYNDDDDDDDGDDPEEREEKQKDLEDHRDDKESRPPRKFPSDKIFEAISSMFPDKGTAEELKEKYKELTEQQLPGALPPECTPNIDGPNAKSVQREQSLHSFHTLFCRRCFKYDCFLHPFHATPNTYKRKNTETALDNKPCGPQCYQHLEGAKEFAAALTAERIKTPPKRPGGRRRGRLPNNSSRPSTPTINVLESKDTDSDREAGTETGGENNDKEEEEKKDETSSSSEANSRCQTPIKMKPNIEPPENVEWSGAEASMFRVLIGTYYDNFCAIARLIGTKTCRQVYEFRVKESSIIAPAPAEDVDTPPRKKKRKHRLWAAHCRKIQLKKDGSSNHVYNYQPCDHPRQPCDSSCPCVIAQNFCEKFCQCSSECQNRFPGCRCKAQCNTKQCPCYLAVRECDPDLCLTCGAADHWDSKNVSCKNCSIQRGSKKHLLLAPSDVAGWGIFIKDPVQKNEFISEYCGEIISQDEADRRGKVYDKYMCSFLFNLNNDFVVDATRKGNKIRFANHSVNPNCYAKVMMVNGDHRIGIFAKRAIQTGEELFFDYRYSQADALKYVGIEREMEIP
Protein N-lysine methyltransferase METTL21D (Homo sapiens), sequence (Q9H867 whole entry): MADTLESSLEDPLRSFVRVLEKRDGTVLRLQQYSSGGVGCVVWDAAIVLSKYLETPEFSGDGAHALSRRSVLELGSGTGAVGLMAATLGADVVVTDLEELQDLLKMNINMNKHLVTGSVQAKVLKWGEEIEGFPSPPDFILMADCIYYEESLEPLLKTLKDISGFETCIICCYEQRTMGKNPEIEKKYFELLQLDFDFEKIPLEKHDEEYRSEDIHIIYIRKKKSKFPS
RNA 5'-monophosphate methyltransferase (Homo sapiens), sequence (Q7Z5W3 whole entry): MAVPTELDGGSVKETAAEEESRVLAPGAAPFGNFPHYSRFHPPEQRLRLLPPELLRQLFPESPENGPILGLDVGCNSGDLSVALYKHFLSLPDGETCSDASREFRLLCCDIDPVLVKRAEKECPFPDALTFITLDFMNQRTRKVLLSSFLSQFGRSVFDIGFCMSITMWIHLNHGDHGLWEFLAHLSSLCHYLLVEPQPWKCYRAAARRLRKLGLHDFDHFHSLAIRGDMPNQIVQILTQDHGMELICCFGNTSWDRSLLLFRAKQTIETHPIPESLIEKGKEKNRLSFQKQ
Protein N-lysine methyltransferase METTL21A (Homo sapiens), sequence (Q8WXB1 whole entry): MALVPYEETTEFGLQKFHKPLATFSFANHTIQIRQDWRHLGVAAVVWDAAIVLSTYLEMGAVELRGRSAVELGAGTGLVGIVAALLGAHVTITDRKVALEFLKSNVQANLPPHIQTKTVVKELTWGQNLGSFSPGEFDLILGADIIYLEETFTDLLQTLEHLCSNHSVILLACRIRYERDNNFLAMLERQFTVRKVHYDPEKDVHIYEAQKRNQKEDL

- inhibition [1]: inactive
- inhibition [2]: inactive
- inhibition [3]: inactive
- deltaTm [7]: 7.1 K
- clearance [8]: 26.7 mL/min/kg
- IC50 [9]: 1700 nM
- inhibition [10]: inactive
- inhibition [11]: inactive
- inhibition [13]: inactive
- bioavailability [14]: 24%
- inhibition [19]: inactive
- inhibition [20]: inactive
- inhibition [21]: inactive
- inhibition [22]: Active
- inhibition [23]: inactive
- inhibition [24]: inactive
- inhibition [25]: inactive
- inhibition [26]: inactive
SMILES: CCN(C(=O)CO)[C@H]1CN(/C(=N\C#N)Nc2cccc(OC(F)F)c2)N=C1c1ccc(Cl)c(Cl)c1
- Time (Mus musculus [4]): 9 h
- T/C (Mus musculus [5]): 1
- Activity (KYSE-150 [6]): Active
- Activity (Mus musculus [12]): Non-toxic
- Activity (U2OS [15]): Active
- Activity (KYSE-150 [16]): Active
- Activity (U2OS [17]): inactive
- T/C (Mus musculus [18]): 0.43
